From ChEMBL document CHEMBL2057137, “Lead optimization studies on FimH antagonists: discovery of potent and orally bioavailable ortho-substituted biphenyl mannosides” (J Med Chem, 2012) come the findings set out here.

Series [1] can be described thus: Effective permeability of the compound by PAMPA assay. Type of series: ADME. Further details: unit not given here; call rule not given here. For orientation: PAMPA measures passive passage across an artificial lipid membrane.
Series [2] deals with Mus musculus. The series is described as follows: Stability in mouse urinary tract infection model assessed as hydrolysis of glycosidic bond at 10 to 200 mg/kg, po. The series is classed as ADME, organism-based, Urine. Further details: dose 10-200 mg/kg, route oral. The note with it: in vivo. The gist of the method:
(§1)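 Oral dosing in mice. Urine and plasma compound levels quantified by LC-MS/MS in selected reaction monitoring mode. The phenolic biphenyl hydrolysis product (R group) in urine was monitored at transition 285/254.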

Series [3] is described as follows: Drug metabolism in mouse urine assessed as formation of phenolic biphenyl metabolite at 10 to 200 mg/kg, po. The series is classed as ADME, organism-based. Set-up: dose 10-200 mg/kg, route oral. The note with it: in vivo. The gist of the method: as §1
Series [4] concerns Mus musculus. The series is described as follows: Ratio of drug uptake in mouse urine to plasma at 50 mg/kg, po measured after 6 hrs. The note with it: in vivo.
Series [5] in a line: Binding affinity to biotinylated Escherichia coli FimH-lectin domain after 30 mins by biolayer interferometry method. The gist of the method:
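FimH lectin domain biotinylated 1:1, loaded at 50μg/ml in HBS (20mM HEPES pH 7.5, 150mM NaCl) onto streptavidin tips, biocytin-blocked. Compound applied as 7 twofold dilutions in HBS for 10 min association, then 30 min dissociation, 30°C with shaking. Referenced to biocytin-blocked pins for drift and nonspecific binding. Kd from global kinetic fitting.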
On the technique in general: BLI is a label-free optical method that tracks binding on a fibre tip over time.

A short description of series [6]: Drug level in mouse urine at 100 mg/kg, po measured after 6 hrs. The note with it: read-out: Drug uptake. The series is classed as ADME, organism-based. Set-up: dose 100 mg/kg, route oral. In outline:
as §1

The subject of series [7] is Escherichia coli. Briefly: Antibacterial activity against Escherichia coli K-12 ATCC 25404 assessed as inhibition of biofilm formation after 2 hrs by confocal laser microscopic analysis. The series is classed as functional, organism-based.
Series [8] in a line: Plasma concentration in mouse at 100 mg/kg, po measured after 6 hrs. Type of series: ADME, organism-based. Set-up: dose 100 mg/kg, route oral. In outline:
as §1

The subject of series [9] is Escherichia coli. Briefly: Binding affinity to […] Escherichia coli FimH-lectine domain assessed as melting temperature at 100 uM by differential scanning fluorometric assay. In outline: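 Untagged FimH lectin domain (residues 1–158 of UPEC J96 FimH), 5 µg in a 50 µl reaction of HBS (20mM HEPES pH 7.5, 150mM NaCl). Compound at 100µM final, diluted from DMSO stocks, with SYPRO Orange at 5X final. Controls were FimH alone plus 0.2% DMSO. Melt curve ran from 20–90°C in 0.5 °C steps of 15 s each, with fluorescence read on the HEX channel.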

The term Kd denotes the constant that tells how readily two partners part at equilibrium. One may read the IC50 as the point on the concentration scale where inhibition reaches its midpoint. As for `CNC(=O)c1cc(C(=O)NC)cc(-c2ccc(O[C@H]3O[C@H](CO)[C@@H](O)[C@H](O)[C@@H]3O)cc2)c1`, the “log Pe” value in series [1] is on record as -4.51. In [2], the Stability result was “Unstable”. Further, the Drug metabolism entry in series [3] is reported as “Active”. Also, the Ratio in series [4] came out at 10. Moreover, binding in [5] was put at a Kd of 0.14 nM. Further, the concentration at 6 h in series [6] came to 4850 nM; in series [8], 10 nM. Also, in series [7], the MED was 0.74 µM. Also, the IC50 in series [7] (Escherichia coli, K-12 ATCC 25404, 2 h) came to 740 nM. Further, the Tm in series [9] was 74.4 °C.
